Test system: MS2 coat protein
Assay: apparent Kd, MS2 coat protein; higher = weaker binding; RNA-MaP array; FMN 200 µM where present
Method in brief: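 SNAP-549-labelled MS2 coat protein, doubled from 0.7 or 1.5 nM to 3 µM, was titrated over designs transcribed by stalled E. coli RNA polymerase on Illumina sequencing-chip clusters. Titrations were run without and then with constant ligand in 100 mM Tris-HCl pH 7.5, 80 mM KCl, 4 mM MgCl2, BSA, DTT, yeast tRNA and Tween-20. The apparent Kd is the median of filtered per-cluster fits to green signal normalised to red-channel RNA signal and control-cluster median Fmax.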

[1] = designed as: OFF switch for flavin mononucleotide, no ligand
[2] = ligand present: flavin mononucleotide, designed as: OFF switch for flavin mononucleotide
[3] = designed as: ON switch for flavin mononucleotide, no ligand
[4] = ligand present: flavin mononucleotide, designed as: ON switch for flavin mononucleotide

Sequence | apparent Kd [1] [nM] | apparent Kd [2] [nM] | apparent Kd [3] [nM] | apparent Kd [4] [nM]
CGGGUCUGAGGAUAUCCAUCUUCAUACAUGAGGAUCACCCAUGUUCACCCUUGGGUUCCCGGAGAAGGCAGUUUUC | 65 | 67.8 | – | –
CGGUUGCGCUCCUAUGGUUUGAACAUGAGGAUCACCCAUGUACAGGAUAUAGUAAGAACGCCUUACUAGAAGGGUACGUUCUCG | 18.9 | 22 | – | –
CGUACACAUGAGGAUCACCCAUGUCAGAUUUGGUCAGGAUAUGGGCGGCAUCCGCUAUAGCCAGAAGGGACUGUUG | – | – | 173 | 204
CGUACACAUGAGGAUCACCCAUGUCAGAUUUGGUCAGGAUAUGGGCGGCAUCCGCUAUUGCCAGAAGGGACUGUUG | – | – | 83.1 | 160
CGUAGCAAAGUGAGGAUAUCUAGAGCGAUAGCUCUAGAGAAGGCACAUGAGGAUCACCCAUGUGAUCAGCUACG | 276 | 899 | – | –
CGUAGGAUCCAGAAGGCAUGAACAUGAGGAUCACCCAUGUUAAAAUACAUGAGGAUAUGGAUCCUACGAAAAGUGCGAAAGCAC | – | – | 5.75 | 4.99
CGUAGGAUCCAGAAGGCAUGUACAUGAGGAUCACCCAUGUCAAUAGACAUGAGGAUAUGGAUCCUACGAAAAGUGCGAAAGCAC | – | – | 10.5 | 4.49
CGUAGGAUCCAGAAGGCAUGUACAUGAGGAUCACCCAUGUCGAUAGACAUGAGGAUAUGGAUCCUACGAAAAGUGCGAAAGCAC | – | – | 17.1 | 5.16
CGUAUGUCAGGAUAUGUGUAUGCCGGUCAGGGCGAGCGGCAGCAGAAGGGACAUGAGGAUCACCCAUGUUCGGG | 59.6 | 116 | – | –
CGUCCGUGGGUAGUGAUCGUACAUGAGGAUCACCCAUGUGAGAAGGAUAUGCAUGCACAUGGACAGCAGAAGGUCUCAUAACAA | 69.4 | 353 | – | –
CGUCGCUGUCGAGAGGAUAUGCGGUGGUGGACAUGAGGAUCACCCAUGUUAGCGAUAGCAUCACGGUAGAAGGCUCUUACGACUG | – | – | 21.4 | 20.6
CGUGACUCAGGAUAUCUAUAAUAUCACAUGAGGAUCACCCAUGUCCAGCAAUAGCUGGAGGGAGAAGGGAGUCACG | 140 | 54.9 | – | –
CGUGACUCAGGAUAUCUAUUAUGUCACAUGAGGAUCACCCAUGUCCAGCGAAAGCUGGAGGGAGAAGGGAGUCACG | 97.9 | 34.9 | – | –
CGUGCAUAUGUAGGAUAUGGUUAUCUAUGUCUAGUUACUAGACAUAGAUAACCAGAAGGACAUGAGGAUCACCCAUGUAGCACG | 9.7 | 17.4 | – | –
CGUGCGUAUGUGAGGAUAUGCUGGUCCUUGGAUCAGCAGAAGGCACAUGAGGAUCACCCAUGUGGUGUCGUACU | 297 | 19.2 | – | –
CGUGUCGCAUGAGGAUAUGGUCAGCUUUGCUGACCAGAAGGCAUGUCAAUAGACAUGAGGAUCACCCAUGUAGUAAAGACACGA | – | – | 416 | 33.9
CGUUCAGAGAACGAUACGAAUAGACAUGAGGAUCACCCAUGUAGAAGGACAACGGAAUAAACGUUGUAGGAUAUACAUUUAGUG | 41.3 | 111 | – | –
CGUUUGGGAGGAUAUCCAAUAUAUGACAUGAGGAUCACCCAUGUUUCCACUCGUACCUCCGGAGAAGGCCCUGCGU | 22.9 | 21 | – | –
CUACGCUAGGAGAAGGGCUAGAGUGUGAUAUAUUUGCCCGCGAGCACAUGAGGAUCACCCAUGUAGCAGGAUAUCCAAGCCGGU | 7.59 | 16.8 | – | –
CUACGUGUCGAGAAGGGCUCACGUAACGGAACAGCAGGAUAUCGACAUGAGGAUCACCCAUGUCGGAACGAACGGAUCUUUAAU | 7.24 | 8.18 | – | –
CUAGACAUAUCAGGAUAUCAUCGCGUGGAUUAACCCUGUGAUUACAUGAGGAUCACCCAUGUGCUUGAGAAGGGAUUACUAUUU | 35.7 | 145 | – | –
CUAGCAGAUGUAGGAUAUGCUCAGGAUAACUGAGCAGAAGGACAUGAGGAUCACCCAUGUAAAGUGUCUCUAAAUAACUGCUAG | 22.9 | 80.5 | – | –
CUAGCAUACCGAGGAUAUUCAUAUAAUAAAUAAACAUGAGGAUCACCCAUGUGGCGAAAGCCUAGGGAGAAGGCGGAAUGCUAA | – | – | 185 | 24.8
CUAGCUAUCGGAGGAUAUUCAUACCGGAAACGGACAUGAGGAUCACCCAUGUGCCGAAAGGCUUGGGAGAAGGCCGAUAGCUAG | – | – | 272 | 20.6
CUAGCUUGCACAGGAUAUAGGCUCGGAGCUUACAUGAGGAUCACCCAUGUAGUGCGAGUGAAGCACUAGAAGGGUGAUGGGUAG | – | – | 40.4 | 22.8
CUAGUUGUCGCAGGAUAUGCCCGCUGGUUGGAGGCAGAAGGGUGACACCAAAUAUUAUACAUGAGGAUCACCCAUGUCGCCAAC | – | – | 17.9 | 19.3
CUAUGACGAAUAGGAUAUUCGAUCAAAAGGAUAGAAGAAGGGUUACAUGAGGAUCACCCAUGUAUGCACAUGAGGAUCCCUUAG | 193 | 219 | – | –
CUAUUGAUAACAGGAUAUAUGAGUCCUACAUGAGGAUCACCCAUGUAGGUGAUCAGCCGUGAUUAGUAGAAGGGUUAUCAAUAG | – | – | 12.7 | 6.63
